Activity calls are given as the source filed them. The calls are words filed in the database; no cut-off is given here.
Assays:
[1] = test system: Candida albicans; experiment: Antifungal activity against Candida albicans ATCC 90028 at 20 ug/ml; type: functional, organism-based
[2] = test system: Nakaseomyces glabratus; experiment: Antifungal activity against Candida glabrata at 20 ug/ml; type: functional, organism-based
[3] = test system: Mycobacterium intracellulare; experiment: Antibacterial activity against Mycobacterium intracellular ATCC 23068 at 20 ug/ml by CLSI method; type: functional, organism-based
[4] = test system: Cryptococcus neoformans; experiment: Antifungal activity against Cryptococcus neoformans ATCC 90113; type: functional, organism-based
[5] = test system: Plasmodium falciparum; experiment: Antimalarial activity against chloroquine-sensitive Plasmodium falciparum D6 by LDH assay; type: functional, organism-based
Summary of the method: (§1)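 Antiplasmodial activity was measured in vitro against P. falciparum blood-stage cultures. Read-out was parasite lactate dehydrogenase (LDH) activity, with IC50 values expressed in µg/mL. The same protocol was used for the D6 and W2 strains.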

[6] = test system: Mycobacterium intracellulare; experiment: Antibacterial activity against Mycobacterium intracellular ATCC 23068 by CLSI method; type: functional, organism-based
[7] = test system: Candida albicans; experiment: Antifungal activity against Candida albicans ATCC 90028; type: functional, organism-based
[8] = test system: Pichia kudriavzevii; experiment: Antifungal activity against Candida krusei at 20 ug/ml; type: functional, organism-based
[9] = test system: Vero; experiment: Cytotoxicity against african green monkey Vero cells up to 10 ug/ml by neutral red assay; type: cell-based; settings: chlorocebus sabaeus
Summary of the method: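 Vero (monkey kidney) cells were exposed up to a highest concentration of 10 µg/mL. Viability was read by neutral red uptake.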

[10] = test system: Staphylococcus aureus; experiment: Antibacterial activity against methicillin-resistant Staphylococcus aureus ATCC 43300 by CLSI method; type: functional, organism-based
Summary of the method: (§2)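 Broth dilution method (NCCLS M7-A5). […] MIC is the lowest concentration allowing no detectable growth. MBC is the lowest concentration killing the organism. Highest test concentration was 20 µg/mL.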

[11] = test system: Leishmania donovani; experiment: Antileishmanial activity against promastigotes of Leishmania donovani by alamar blue assay; type: functional, organism-based; settings: for IC50: read-out: IC50
[12] = Inhibition of beta-hematin formation; type: functional
[13] = Hematotoxicity against RBC assessed as formation of methemoglobin at 20 ug/ml relative to control; type: cell-based; settings: erythrocyte
Summary of the method: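 Metabolism-linked methemoglobin toxicity in vitro. Percent MetHb formation was determined at 20 µg/mL of compound relative to vehicle control.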

[14] = test system: Aspergillus fumigatus; experiment: Antifungal activity against Aspergillus fumigatus ATCC 90906 at 20 ug/ml; type: functional, organism-based
[15] = test system: Plasmodium falciparum; experiment: Antimalarial activity against chloroquine-resistant Plasmodium falciparum W2 by LDH assay; type: functional, organism-based; settings: Plasmodium falciparum, W2; read-out: IC50; summary of the method: as §1
[16] = test system: Plasmodium berghei; experiment: Antimalarial activity against Plasmodium berghei infected in mouse assessed as complete elimination of malaria parasites from animals at 100 mg/kg, po qd for 4 days measured up to 60 days; type: functional, organism-based; parameters: dose 100 mg/kg
Summary of the method: (§3)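 Rodent P. berghei (sensitive strain) blood-schizontocidal model, 6 mice per group. Compounds were given orally once daily for 4 days at 10, 25, 50 or 100 mg/kg/day. Cure meant complete parasite elimination with survival to day D+60.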

[17] = test system: Plasmodium berghei; experiment: Antimalarial activity against Plasmodium berghei infected in mouse assessed as complete elimination of malaria parasites from animals at 50 mg/kg, po qd for 4 days measured up to 60 days; type: functional, organism-based; parameters: dose 50 mg/kg; summary of the method: as §3
[18] = test system: Staphylococcus aureus; experiment: Antibacterial activity against methicillin-resistant Staphylococcus aureus ATCC 43300 at 20 ug/ml by CLSI method; type: functional, organism-based; summary of the method: as §2
[19] = test system: Plasmodium berghei; experiment: Antimalarial activity against Plasmodium berghei infected in mouse assessed as negative parasitemia level at 10 mg/kg, po qd for 4 days measured up to 7 days; type: functional, organism-based; parameters: dose 10 mg/kg
Summary of the method: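 Mice infected with P. berghei (sensitive strain), 6 per group, dosed orally at 10–100 mg/kg/day × 4. Suppression meant negative parasitemia in all treated animals up to D+7. Survivors were counted at D+60.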

[20] = test system: Plasmodium berghei; experiment: Antimalarial activity against Plasmodium berghei infected in mouse assessed as complete elimination of malaria parasites from animals at 25 mg/kg, po qd for 4 days measured up to 60 days; type: functional, organism-based; parameters: dose 25 mg/kg; summary of the method: as §3
[21] = Plasmodium falciparum, D6, read-out: IC50

SMILES	MFC [1]	MIC [1]	Activity [2]	MBC [3]	IC50 [4] [µg/mL]	MIC [4] [µg/mL]	IC50 [5, 21] [µg/mL]	IC50 [6] [µg/mL]	Activity [8]	Activity [9]	IC50 [10] [µg/mL]	MIC [10] [µg/mL]	IC90 ([11]; Leishmania donovani) [µg/mL]	IC50 ([11]; Leishmania donovani) [µg/mL]	IC50 [12] [µM]	Methemoglobin formation [13] [%]	Activity [14]	Activity [16]	MIC [3]	MBC [18]	further results
COc1cc(NC(C)CCCNC(=O)N[C@@H](CCCN)C(=O)NCCCC(C)Nc2cc(OC)cc3ccc(C(C)(C)C)nc23)c2nc(C(C)(C)C)ccc2c1.Cl (stereo partly specified)	inactive	inactive	inactive	inactive	15	20	4	15	inactive	Non-toxic	6.5	20	33	18	152	0.2	inactive	–	–	–	IC50 [7]: 15 µg/mL; MBC [10]: 20 µg/mL
COc1cc(NC(C)CCCNC(=O)CC[C@H](N)C(=O)NCCCC(C)Nc2cc(OC)cc3ccc(C(C)(C)C)nc23)c2nc(C(C)(C)C)ccc2c1.Cl (stereo partly specified)	–	–	–	inactive	–	–	4.7	–	–	Non-toxic	8.5	20	10.7	3.9	> 1000	3.3	–	inactive	inactive	–	IC50 [15]: 2.3 µg/mL; IC50 [3]: Not Active; MBC [10]: 20 µg/mL
COc1cc(NC(C)CCCNC(=O)NC(CCCNC(=N)N)C(=O)NCCCC(C)Nc2cc(OC)cc3cccnc23)c2ncccc2c1 (single isomer, unassigned; 36)	inactive	inactive	inactive	–	–	–	–	–	inactive	–	–	–	–	–	–	–	inactive	Active	–	–	Activity [17]: inactive
CCCCCOc1c(OC)cc(NC(C)CCCNC(=S)NCCCC(C)Nc2cc(OC)c(OCCCCC)c3c(CC)ccnc23)c2nccc(CC)c12.Cl.Cl (stereo unspecified)	inactive	–	inactive	inactive	10	20	–	15	inactive	Non-toxic	3.5	5	–	40	> 1000	1.7	inactive	–	–	–	IC50 [15]: 4.76 µg/mL; MFC [4]: 20 µg/mL; IC50 [5]: Not Active; MIC [6]: 20 µg/mL; IC50 [7]: 10 µg/mL; MIC [7]: 20 µg/mL; MBC [10]: 10 µg/mL; IC90 [11]: inactive
COc1cc(NC(C)CCCNC(=O)NC(CCCN)C(=O)NCCCC(C)Nc2cc(OC)cc3cccnc23)c2ncccc2c1 (single isomer, unassigned; 40)	inactive	inactive	inactive	inactive	–	–	–	–	inactive	–	–	–	–	–	–	–	inactive	–	inactive	inactive	–
COc1cc(NC(C)CCCN)c2ncccc2c1 (stereo unspecified) [PRIMAQUINE]	–	–	–	–	–	–	–	–	–	Non-toxic	–	–	–	–	> 1000	10	–	inactive	–	–	Activity [19]: inactive; IC90 [11]: inactive
COc1cc(NC(C)CCCNCC(=O)NCCCC(C)Nc2cc(OC)cc3ccc(C(C)(C)C)nc23)c2nc(C(C)(C)C)ccc2c1.Cl.Cl (stereo unspecified)	–	–	–	inactive	–	–	1.5	15	–	Non-toxic	15	20	7.8	2.9	75	1.1	–	–	inactive	inactive	IC50 [15]: 1.3 µg/mL
COc1cc(NC(C)CCCNC(=O)C[C@H](N)C(=O)NCCCC(C)Nc2cc(OC)cc3cccnc23)c2ncccc2c1.Cl (stereo partly specified)	inactive	inactive	inactive	inactive	7.5	10	4.76	20	inactive	Non-toxic	15	20	30	–	185	5.4	inactive	–	inactive	inactive	IC50 [15]: 3.8 µg/mL; IC50 [1]: Not Active; MFC [4]: 10 µg/mL
CCCCCOc1c(OC)cc(NC(C)CCCNC(=O)NCCCC(C)Nc2cc(OC)c(OCCCCC)c3c(CC)ccnc23)c2nccc(CC)c12.Cl.Cl (stereo unspecified)	–	–	–	inactive	–	–	1.7	–	–	Non-toxic	8.5	20	7	3.5	80	4.7	–	–	inactive	inactive	IC50 [15]: 1.3 µg/mL; IC50 [3]: Not Active
COc1cc(NC(C)CCCNC(=O)C[C@H](N)C(=O)NCCCC(C)Nc2cc(OC)cc3ccc(C(C)(C)C)nc23)c2nc(C(C)(C)C)ccc2c1.Cl (stereo partly specified)	inactive	inactive	inactive	inactive	10	20	–	–	inactive	Non-toxic	6.5	–	33	15	140	1.55	inactive	inactive	inactive	–	IC50 [1]: Not Active; IC50 [3]: Not Active; MFC [4]: 20 µg/mL; IC50 [5]: Not Active; MBC [10]: 20 µg/mL
COc1cc(NC(C)CCCNC(=O)C[C@@H](N)C(=O)NCCCC(C)Nc2cc(OC)cc3cccnc23)c2ncccc2c1.Cl (stereo partly specified)	–	–	–	inactive	–	–	3.3	15	–	Non-toxic	15	–	31	11.5	120	7.25	–	–	–	inactive	MIC [6]: 20 µg/mL; MIC [18]: inactive
COc1cc(NC(C)CCCNC(=O)CC[C@H](N)C(=O)NCCCC(C)Nc2cc(OC)cc3cccnc23)c2ncccc2c1.Cl (stereo partly specified)	inactive	inactive	inactive	inactive	15	20	–	15	inactive	Non-toxic	15	20	35	16	85	13.35	inactive	Active	–	inactive	Activity [20]: Active; IC50 [1]: Not Active; MFC [4]: 20 µg/mL; MIC [6]: 20 µg/mL; Activity [19]: Active; Activity [17]: Active
COc1cc(NC(C)CCCNC(=O)N[C@H](CCCCN)C(=O)NCCCC(C)Nc2cc(OC)cc3cccnc23)c2ncccc2c1.Cl (stereo partly specified)	inactive	inactive	inactive	inactive	10	20	–	–	inactive	Non-toxic	10	20	36	18.5	162	2.8	inactive	–	inactive	inactive	IC50 [1]: Not Active; IC50 [3]: Not Active; MFC [4]: 20 µg/mL
COc1cc(NC(C)CCCNC(=O)NC(CCCN)C(=O)NCCCC(C)Nc2cc(OC)cc3cccnc23)c2ncccc2c1 (single isomer, unassigned; 37)	inactive	inactive	inactive	–	–	–	–	–	inactive	–	–	–	–	–	–	–	inactive	inactive	–	–	–

— ChEMBL document CHEMBL1641445, “Synthesis, antiprotozoal, antimicrobial, β-hematin inhibition, cytotoxicity and methemoglobin (MetHb) formation activities of bis(8-aminoquinolines)” (Bioorg Med Chem, 2011)
